# Test results reported in ChEMBL document CHEMBL1124873, “Cytotoxicity and antitumor activity of bis(platinum) complexes. A novel class of platinum complexes active in cell lines resistant to both cisplatin and 1,2-diaminocyclohexane complexes” (1990).
# “And” between values parts separate entries of the source, which are not always exact repeats. Equal values may be shown once.
# Tests used:
# [1] = tested on: Mus musculus; test: Antitumor activity against P388 leukemia was determined at 5 mg/kg dose given on 1, 5, 9 days after tumor implantation in mice; assay type: functional, organism-based; parameters: dose 5 mg/kg
# Summary of the method: (§1)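 Male BDF1 mice (18–20 g) inoculated ip with 10^6 L1210/0 or P388 ascites leukemia cells on day 0. Test compound given ip on days 1, 5 and 9; dosing stopped after two doses if over half of the animals had died by day 9. Deaths recorded over 60 days. %T/C = mean survival of treated mice that died ÷ mean survival of untreated tumour-bearing controls. Long-term survivors also counted.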
# [2] = tested on: Mus musculus; test: Antitumor activity against L1210 leukemia was determined at 5 mg/kg dose given on 1, 5, 9 days after tumor implantation in mice; assay type: functional, organism-based; parameters: dose 5 mg/kg; summary of the method: as §1
# [3] = tested on: L1210; test: In vitro cytotoxicity in L1210 leukemia resistant to cisplatin; assay type: functional, Mus musculus; conditions: read-out: ID50 (the source's name)
# Summary of the method: (§2)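 L1210 murine leukaemia (sensitive, 40–60-fold DDP-resistant, or 30-fold [Pt(R,R-dach)SO4]-resistant) grown in suspension in McCoy's 5A with 5% horse serum and glutamine. Cells at 5 × 10^4/mL exposed 72 h to 0.01–10 μg/mL (final) compound, from DMF stock diluted in saline (≤0.5% DMF) or water for malonates. Cells Coulter-counted; ID50 from % growth inhibition.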
# [4] = tested on: L1210; test: In vitro cytotoxicity in L1210 leukemia sensitive to cisplatin; assay type: functional, Mus musculus; conditions: read-out: ID50 (the source's name); summary of the method: as §2
Molecule,T/C [1] [%],T/C [2] [%],"IC50 ([3]; Mus musculus, L1210) [µM]",IC50 [3] [µM],IC50 [4]
CISPLATIN,170,210,,,
CC(C)(N)CCC(C)(C)N,,,9.09,5.53,6.2 µM and 0.98 µM
